In brackets after ≈: the same amount, converted by molar mass.
What was measured:
[1] = tested on: Klebsiella pneumoniae; test: Antimicrobial activity against qnrA1 expressing Klebsiella pneumoniae UAB1 expressing porins by microdilution method; assay type: functional; conditions: for MIC: Klebsiella pneumoniae, UAB1
[2] = tested on: Klebsiella pneumoniae; test: Antimicrobial activity against qnrA1 expressing Klebsiella pneumoniae UAB1 GyrA/ParC mutant expressing porins by microdilution method; assay type: functional
[3] = tested on: Klebsiella pneumoniae; test: Antimicrobial activity against qnrA1 expressing Klebsiella pneumoniae N5 expressing porins by microdilution method; assay type: functional; conditions: for MIC: Klebsiella pneumoniae, N5
Method in brief: (§1)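 Microdilution MICs (μg/ml) of ciprofloxacin, levofloxacin or moxifloxacin against Enterobacteriaceae strains differing in qnrA1 carriage: qnrA1 cloned in pACYC184 in E. coli DH10B, natural qnrA1 plasmids transferred to E. coli J53, clinical K. pneumoniae, and qnrA1-negative isogenic controls.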

[4] = tested on: Klebsiella pneumoniae; test: Antimicrobial activity against qnrA1 expressing Klebsiella pneumoniae N5 GyrA/ParC mutant expressing porins by microdilution method; assay type: functional
[5] = tested on: Klebsiella pneumoniae; test: Antimicrobial activity against qnrA1 expressing Klebsiella pneumoniae1960 GyrA Ser83Phe mutant expressing porins by microdilution method; assay type: functional; conditions: for MIC: Klebsiella pneumoniae
[6] = tested on: Klebsiella pneumoniae; test: Antimicrobial activity against qnrA1 expressing Klebsiella pneumoniae 1960 GyrA Ser83Phe/ParC mutant expressing porins by microdilution method; assay type: functional
Method in brief: (§2)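 Mutants were selected on Mueller-Hinton agar containing ciprofloxacin or moxifloxacin, with colonies allowed to grow for up to 96 h. Colonies recovered one concentration step below the MPC were tested for ciprofloxacin MIC (μg/ml) by microdilution.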

[7] = tested on: Klebsiella pneumoniae; test: Antimicrobial activity against qnrA1 expressing Klebsiella pneumoniae 1132 expressing porins by microdilution method; assay type: functional; conditions: for MIC: Klebsiella pneumoniae; method in brief: as §1
[8] = tested on: Klebsiella pneumoniae; test: Antimicrobial activity against qnrA1 expressing Klebsiella pneumoniae 1132 GyrA/ParC mutant expressing porins by microdilution method; assay type: functional
[9] = tested on: Escherichia coli; test: Antimicrobial activity against Escherichia coli DH10B expressing porins by microdilution method; assay type: functional; conditions: for MIC: Escherichia coli, DH10B; method in brief: as §1
[10] = tested on: Escherichia coli; test: Antimicrobial activity against Escherichia coli DH10B/pACYC184 expressing porins by microdilution method; assay type: functional; conditions: for MIC: Escherichia coli, DH10B; method in brief: as §1
[11] = tested on: Escherichia coli; test: Antimicrobial activity against qnrA1 expressing Escherichia coli DH10B expressing porins by microdilution method; assay type: functional; conditions: for MIC: Escherichia coli, DH10B; method in brief: as §1
[12] = tested on: Escherichia coli; test: Antimicrobial activity against Escherichia coli J53 expressing porins by microdilution method; assay type: functional; method in brief: as §1
[13] = tested on: Escherichia coli; test: Antimicrobial activity against qnrA1 expressing Escherichia coli J53/pMG252 expressing porins by microdilution method; assay type: functional; conditions: for MIC: Escherichia coli, J53; method in brief: as §1
[14] = tested on: Escherichia coli; test: Antimicrobial activity against qnrA1 expressing Escherichia coli J53/pN5 expressing porins by microdilution method; assay type: functional; conditions: for MIC: Escherichia coli, J53; method in brief: as §1
[15] = tested on: Escherichia coli; test: Antimicrobial activity against qnrA1 expressing Escherichia coli J53/p1960 expressing porins by microdilution method; assay type: functional; conditions: for MIC: Escherichia coli, J53; method in brief: as §1
[16] = tested on: Escherichia coli; test: Antimicrobial activity against Escherichia coli J53/p1132 negative expressing porins by microdilution method; assay type: functional; method in brief: as §1
[17] = tested on: Klebsiella pneumoniae; test: Antimicrobial activity against Klebsiella pneumoniae C2 GyrA Ser83Phe/ParC mutant expressing porins by microdilution method; assay type: functional; method in brief: as §2
[18] = tested on: Klebsiella pneumoniae; test: Antimicrobial activity against Klebsiella pneumoniae C2/pMG252 GyrA Ser83Phe mutant expressing porins by microdilution method; assay type: functional; conditions: for MIC: Klebsiella pneumoniae, C2
[19] = tested on: Klebsiella pneumoniae; test: Antimicrobial activity against Klebsiella pneumoniae C2/pMG252 GyrA Ser83Phe/ParC mutant expressing porins by microdilution method; assay type: functional; method in brief: as §2
[20] = tested on: Klebsiella pneumoniae; test: Antimicrobial activity against Klebsiella pneumoniae C2 GyrA Ser83Phe mutant lacking porins by microdilution method; conditions: for MIC: Klebsiella pneumoniae, C2
[21] = tested on: Escherichia coli; test: Antimicrobial activity against qnrA1 expressing Escherichia coli J53/pMG252 GyrA/ParC mutant expressing porins by microdilution method; assay type: functional
[22] = tested on: Escherichia coli; test: Antimicrobial activity against qnrA1 expressing Escherichia coli J53/pN5 GyrA/ParC mutant expressing porins by microdilution method; assay type: functional
Method in brief: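 Broth microdilution MIC, in μg/ml, with ciprofloxacin, levofloxacin or moxifloxacin against the E. coli J53 transconjugant carrying qnrA1.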

[23] = tested on: Escherichia coli; test: Antimicrobial activity against qnrA1 expressing Escherichia coli J53/p1960 GyrA/ParC mutant expressing porins by microdilution method; assay type: functional
[24] = tested on: Escherichia coli; test: Antimicrobial activity against qnrA1 expressing Escherichia coli DH10B GyrA/ParC mutant expressing porins by microdilution method; assay type: functional
[25] = tested on: Escherichia coli; test: Antimicrobial activity against Escherichia coli J53 GyrA/ParC mutant expressing porins by microdilution method; assay type: functional
[26] = tested on: Escherichia coli; test: Antimicrobial activity against Escherichia coli J53/p1132 negative GyrA/ParC mutant expressing porins by microdilution method; assay type: functional

Compound: O=C(O)c1cn(C2CC2)c2cc(N3CCNCC3)c(F)cc2c1=O [CIPROFLOXACIN]
- MPC [1]: 16 µg/mL
- MIC [1]: 2 µg/mL (≈ 6.04 µM)
- MIC [2]: 16 µg/mL (≈ 48.3 µM)
- MPC [3]: 4 µg/mL
- MIC [3]: 0.25 µg/mL (≈ 0.754 µM)
- MIC [4]: 8 µg/mL (≈ 24.1 µM)
- MPC [5]: 64 µg/mL
- MIC [5]: 1 µg/mL (≈ 3.02 µM)
- MIC [6]: 32 µg/mL (≈ 96.6 µM)
- MPC [7]: 32 µg/mL
- MIC [7]: 4 µg/mL (≈ 12.1 µM)
- MIC [8]: 16 µg/mL (≈ 48.3 µM)
- MPC [9]: 0.015 µg/mL
- MPC [10]: 0.015 µg/mL
- MPC [11]: 2 µg/mL
- MPC [12]: 0.06 µg/mL
- MPC [13]: 4 µg/mL
- MPC [14]: 4 µg/mL
- MPC [15]: 4 µg/mL
- MPC [16]: 0.06 µg/mL
- MIC [17]: 4 µg/mL (≈ 12.1 µM)
- MPC [18]: 128 µg/mL
- MIC [18]: 2 µg/mL (≈ 6.04 µM)
- MIC [19]: 64 µg/mL (≈ 193 µM)
- MPC [20]: 8 µg/mL
- MIC [20]: 0.25 µg/mL (≈ 0.754 µM)

Compound: C[C@H]1COc2c(N3CCN(C)CC3)c(F)cc3c(=O)c(C(=O)O)cn1c23.C[C@H]1COc2c(N3CCN(C)CC3)c(F)cc3c(=O)c(C(=O)O)cn1c23.O [LEVOFLOXACIN]
- MPC [1]: 16 µg/mL
- MIC [1]: 2 µg/mL
- MIC [2]: 16 µg/mL
- MPC [3]: 4 µg/mL
- MIC [4]: 8 µg/mL
- MPC [5]: 64 µg/mL
- MIC [5]: 2 µg/mL
- MIC [6]: 64 µg/mL
- MPC [7]: 32 µg/mL
- MIC [7]: 4 µg/mL
- MIC [8]: 16 µg/mL
- MPC [9]: 0.015 µg/mL
- MIC [9]: 0.004 µg/mL
- MPC [10]: 0.015 µg/mL
- MIC [10]: 0.004 µg/mL
- MPC [11]: 2 µg/mL
- MIC [11]: 0.125 µg/mL
- MPC [12]: 0.06 µg/mL
- MPC [13]: 4 µg/mL
- MIC [13]: 0.25 µg/mL
- MIC [21]: 2 µg/mL
- MPC [14]: 4 µg/mL
- MIC [14]: 0.125 µg/mL
- MIC [22]: 4 µg/mL
- MPC [15]: 4 µg/mL
- MIC [15]: 0.125 µg/mL
- MIC [23]: 2 µg/mL
- MPC [16]: 0.06 µg/mL
- MIC [17]: 8 µg/mL
- MPC [18]: 128 µg/mL
- MIC [18]: 2 µg/mL
- MIC [19]: 64 µg/mL
- MPC [20]: 8 µg/mL
- MIC [20]: 0.25 µg/mL

Compound: COc1c(N2C[C@@H]3CCCN[C@@H]3C2)c(F)cc2c(=O)c(C(=O)O)cn(C3CC3)c12 [MOXIFLOXACIN]
- MPC [1]: 32 µg/mL
- MIC [1]: 4 µg/mL (≈ 9.96 µM)
- MIC [2]: 32 µg/mL (≈ 79.7 µM)
- MPC [3]: 16 µg/mL
- MIC [3]: 0.5 µg/mL (≈ 1.25 µM)
- MIC [4]: 4 µg/mL (≈ 9.96 µM)
- MIC [5]: 2 µg/mL (≈ 4.98 µM)
- MIC [6]: 16 µg/mL (≈ 39.9 µM)
- MPC [7]: 32 µg/mL
- MIC [7]: 8 µg/mL (≈ 19.9 µM)
- MIC [8]: 16 µg/mL (≈ 39.9 µM)
- MPC [9]: 0.06 µg/mL
- MIC [9]: 0.002 µg/mL (≈ 0.00498 µM)
- MPC [10]: 0.06 µg/mL
- MIC [10]: 0.002 µg/mL (≈ 0.00498 µM)
- MPC [11]: 2 µg/mL
- MIC [11]: 0.125 µg/mL (≈ 0.311 µM)
- MIC [24]: 0.5 µg/mL (≈ 1.25 µM)
- MPC [12]: 0.125 µg/mL
- MIC ([12]; Escherichia coli, J53): 0.015 µg/mL (≈ 0.0374 µM)
- MIC [25]: 0.5 µg/mL (≈ 1.25 µM)
- MPC [13]: 4 µg/mL
- MIC [13]: 0.5 µg/mL (≈ 1.25 µM)
- MPC [14]: 4 µg/mL
- MIC [14]: 0.125 µg/mL (≈ 0.311 µM)
- MPC [15]: 4 µg/mL
- MIC [15]: 0.125 µg/mL (≈ 0.311 µM)
- MIC [23]: 4 µg/mL (≈ 9.96 µM)
- MPC [16]: 0.25 µg/mL
- MIC ([16]; Escherichia coli, J53): 0.015 µg/mL (≈ 0.0374 µM)
- MIC [26]: 0.25 µg/mL (≈ 0.623 µM)
- MIC [17]: 2 µg/mL (≈ 4.98 µM)
- MIC [18]: 1 µg/mL (≈ 2.49 µM)
- MIC [19]: 32 µg/mL (≈ 79.7 µM)
- MPC [20]: 4 µg/mL
- MIC [20]: 0.125 µg/mL (≈ 0.311 µM)
